This note sets out measurements from ChEMBL document CHEMBL1138329, “Pharmacokinetic/pharmacodynamic model-guided identification of hypoxia-selective 1,2,4-benzotriazine 1,4-dioxides with antitumor activity: the role of extravascular transport” (J Med Chem, 2007).

One data set concerns Mus musculus. Nature of the data set: Toxicity in ip dosed CD1 mouse. The following applies: in vivo. The class given is organism-based. A digest of the protocol:
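MTD in CD-1 homozygous nude mice after single i.p. doses (HCl salts in saline, 5% DMSO/saline or lactate buffer pH 4.0), escalated in 1.33-fold increments. MTD taken as the highest dose causing no death, no body weight loss >15% and no other severe morbidity in any of 6 mice.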

Data set [1] can be described thus: AUC in CD1 mouse at 237 umol/kg, ip. The class given is ADME, organism-based. Conditions: plasma. The procedure, abridged:
(§1)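 Single i.p. dose to CD-1 homozygous nude mice, drug as HCl salt in 0.9% saline, 5% DMSO/saline or lactate buffer (pH 4.0). Plasma total drug measured by HPLC at 75 or 100% of MTD (MTD from 1.33-fold dose steps, 6 mice). Noncompartmental analysis gave AUC, Cmax and t1/2.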

Data set [2] has as its system HT-29. Nature of the data set: Ratio of IC50 for HT29 cells under oxic conditions to hypoxic conditions after 4 hrs. The class given is functional, Homo sapiens.
The subject of data set [3] is HT-29. In words: Cytotoxicity against human HT29 cells under hypoxic conditions after 4 hrs. The following applies: HT-29, 4 h. Format: functional, cell-based.
Data set [4] in a line: Solubility in culture medium in presence of 5% fetal calf serum. The class given is physicochemical. Conditions: culture medium with 5% fetal calf serum.
Data set [5] can be described thus: Cmax in CD1 mouse at 237 umol/kg, ip. The class given is ADME, organism-based. On the set-up: dose 237 umol/kg, route intraperitoneal. The following applies: in vivo. The procedure, abridged: as §1
The nature of data set [6]: Half life in CD1 mouse at 237 umol/kg, ip. The class given is ADME, organism-based. The following applies: in vivo. The procedure, abridged: as §1
Data set [7] concerns HT-29. Nature of the data set: Effect on human HT29 cells under hypoxic conditions assessed as drug level causing 10% clonogenic survival. The class given is functional. The procedure, abridged: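 HT29 suspensions (1 or 2 × 10^6 cells/mL) in serum-free medium were stirred under 5% CO2/95% N2 for 90 min. Drug was added from deoxygenated DMSO stock at a level giving about 10% survival at 1 h, and samples were taken up to 3 h. Clonogenic survival (14 days, methylene blue) was fitted with the HPLC concentration–time data, and the 10% survival exposure was interpolated.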

Data set [8] has as its system SiHa. In words: Ratio of IC50 for SiHa cells under oxic conditions to hypoxic conditions after 4 hrs. The class given is functional, Homo sapiens.
The test system of data set [9] is SiHa. Nature of the data set: Cytotoxicity against human SiHa cells under hypoxic conditions after 4 hrs. Format: functional, cell-based.
In data set [10] the test system is HT-29. Nature of the data set: Antitumor activity against human HT29 cells implanted in CD1 mouse at 562 umol/kg, ip administered 5 mins after irradiation by excision assay relative to radiation alone. The class given is functional. The procedure, abridged: (§2)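 Hypoxic-cell excision assay in HT29 xenografts in CD-1 homozygous nude mice. Mice received 20 Gy γ radiation to sterilize oxic tumor cells, then a single i.p. drug dose (HCl salt in saline, 5% DMSO/saline or pH 4.0 lactate buffer) 5 min later. Tumors excised at 18 h and plated for clonogens/g. Log cell kill = log(clonogens/g, radiation only) − log(clonogens/g, radiation plus drug).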

In data set [11] the test system is HT-29. In words: Antitumor activity against human HT29 cells implanted in CD1 mouse assessed as clonogenic survival at 562 umol/kg, ip after 18 hrs relative to control. The class given is functional. A digest of the protocol: (§3)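 HT29 xenografts in CD-1 homozygous nude mice; single i.p. dose of drug alone, formulated as the HCl salt in 0.9% saline, 5% DMSO/saline or lactate buffer (pH 4.0). Tumors excised 18 h later, dissociated to single-cell suspensions and plated. Clonogens/g of tumor counted; surviving fraction = treated/control clonogens/g.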

Data set [12] in a line: AUC in CD1 mouse at 562 umol/kg, ip. Format: ADME, organism-based. Conditions: plasma. The procedure, abridged: as §1
Data set [13] concerns HT-29. In words: Diffusion coefficient, D in HT29 multicellular layers. The class given is ADME, cell-based. The following applies: human. A digest of the protocol:
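HT29 multicellular layers were grown 3 days on collagen-coated Teflon membranes, equilibrated 60 min under 95% O2/5% CO2 at 37 °C, then placed in a diffusion chamber. Donor and receiver were sampled up to 5 h and assayed by HPLC. D came from fitting both profiles to a Fickian model with membrane and MCL in series, corrected by support-only Ds.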

A short description of data set [14]: Cmax in CD1 mouse at 562 umol/kg, ip. On the set-up: dose 562 umol/kg, route intraperitoneal. Format: ADME, organism-based. Conditions: in vivo. The procedure, abridged: as §1
The nature of data set [15]: Half life in CD1 mouse at 562 umol/kg, ip. The class given is ADME, organism-based. Conditions: in vivo. The procedure, abridged: as §1
A short description of data set [16]: Cmax in CD1 mouse at 316 umol/kg, ip. The class given is ADME, organism-based. On the set-up: dose 316 umol/kg, route intraperitoneal. The following applies: in vivo. A digest of the protocol:
as §1

The nature of data set [17]: AUC in CD1 mouse at 316 umol/kg, ip. Format: ADME, organism-based. Conditions: plasma. The procedure, abridged: as §1
Data set [18] in a line: Half life in CD1 mouse at 316 umol/kg, ip. Conditions: in vivo. The class given is ADME, organism-based. A digest of the protocol:
as §1

Data set [19] can be described thus: AUC in CD1 mouse at 421 umol/kg, ip. The class given is ADME, organism-based. Conditions: plasma. The procedure, abridged: as §1
Data set [20] can be described thus: Half life in CD1 mouse at 421 umol/kg, ip. The class given is ADME, organism-based. The following applies: in vivo. A digest of the protocol: as §1
Data set [21] can be described thus: Cmax in CD1 mouse at 421 umol/kg, ip. The class given is ADME, organism-based. On the set-up: dose 421 umol/kg, route intraperitoneal. The following applies: in vivo. A digest of the protocol:
as §1

The test system of data set [22] is HT-29. Nature of the data set: Antitumor activity against human HT29 cells implanted in CD1 mouse assessed as clonogenic survival at 1000 umol/kg, ip after 18 hrs relative to control. Format: functional. A digest of the protocol:
as §3

Data set [23] relates to HT-29. In words: Antitumor activity against human HT29 cells implanted in CD1 mouse at 1000 umol/kg, ip administered 5 mins after irradiation by excision assay relative to radiation alone. The class given is functional. The procedure, abridged:
as §2

Data set [24] can be described thus: Half life in CD1 mouse at 1000 umol/kg, ip. The following applies: in vivo. Format: ADME, organism-based. A digest of the protocol:
as §1

Data set [25] can be described thus: Cmax in CD1 mouse at 1000 umol/kg, ip. The class given is ADME, organism-based. Conditions: in vivo. On the set-up: dose 1000 umol/kg, route intraperitoneal. The procedure, abridged: as §1
Data set [26] is described as follows: AUC in CD1 mouse at 1000 umol/kg, ip. The class given is ADME, organism-based. The following applies: plasma. A digest of the protocol:
as §1

Molecules are shown by their SMILES.

In the data set with Mus musculus, `CCOc1ccc2c(c1)[n+]([O-])c(NCCN1CCCCC1)n[n+]2[O-]` yielded an MTD of 316 µmol/kg. In data set [1], this molecule gave an AUC of 10.7 µM·h. Besides, the “Ratio IC50” value is 116 with HT-29 [2] and 169 in the data set on SiHa [8]. Besides, the IC50 in the data set with HT-29 [3] stood at 2.2 µM; in the data set on SiHa [9], 1.7 µM. In addition, the solubility in data set [4] is greater than 49 mM. In [5], this molecule yielded a Cmax of 9.8 µM. The molecule further returned a half-life in data set [6] of 40.1 min. Further, the Activity with HT-29 [7] was found to be 36.3 µM·h.
Turning to `[O-][n+]1nc(NCCN2CCOCC2)[n+]([O-])c2ccccc21`, the figures for the LCK with HT-29 [10] and with HT-29 [11] were 0.6 and 0.29, respectively. Further, the MTD in the data set with Mus musculus is 562 µmol/kg. This molecule gave an area under the curve (AUC) in [12] of 105 µM·h. Moreover, in the data set with HT-29 [13], the D was 3.63e-07 cm²/s. Besides, the entries for the “Ratio IC50” value in the data set with HT-29 [2] and in the data set with SiHa [8] were 34 and 44, respectively. This molecule also gave a Cmax in data set [14] of 160 µM. In addition, the results for the IC50 in the data set on HT-29 [3] and in the data set on SiHa [9] were 17.3 µM and 6.6 µM, respectively. The solubility in [4] is greater than 49 mM. Further, in data set [15], the half-life came to 16.5 min. Also, in the data set with HT-29 [7], the Activity was 47.5 µM·h.
For the molecule `CCCN(CCC)CCNc1n[n+]([O-])c2ccc(C(C)(C)C)cc2[n+]1[O-]`, the D in the data set with HT-29 [13] came out at 1.75e-06 cm²/s. Moreover, the “Ratio IC50” value came out at 18 in the data set on HT-29 [2] and 35 with SiHa [8]. Besides, the IC50 with HT-29 [3] was found to be 8.3 µM; with SiHa [9] it was 3.8 µM. Also, the solubility in data set [4] was 32 mM. Moreover, in the data set with HT-29 [7], the Activity is 66.6 µM·h.
In the data set on Mus musculus, `CCCN(CCC)CCNc1n[n+]([O-])c2ccc(C)cc2[n+]1[O-]` registered an MTD of 421 µmol/kg. This molecule also returned a Cmax in [16] of 3.8 µM. The D in the data set on HT-29 [13] came to 1.48e-06 cm²/s. The figures for the “Ratio IC50” value in the data set with HT-29 [2] and in the data set on SiHa [8] were 108 and 149, respectively. Besides, the AUC in [17] is 2.6 µM·h. The values for the IC50 in the data set with HT-29 [3] and in the data set on SiHa [9] were 2.7 µM and 0.6 µM, respectively. Also, in data set [4], the solubility turned out to be 38 mM. Further, the Activity with HT-29 [7] stood at 38.6 µM·h. Moreover, in data set [18], the half-life was found to be 17.3 min.
In turn, `CN(C)CCNc1n[n+]([O-])c2ccc(C(C)(C)C)cc2[n+]1[O-]` registered an MTD in the data set on Mus musculus of 421 µmol/kg. The molecule also had an AUC in data set [19] of 9.73 µM·h. For the same molecule, the D in the data set with HT-29 [13] was determined as 8.63e-07 cm²/s. The molecule further registered a half-life in [20] of 12.5 min. The “Ratio IC50” value with HT-29 [2] is on record as 99; with SiHa [8] it was 78. Besides, the IC50 with HT-29 [3] was found to be 3.7 µM; in the data set with SiHa [9], 1.1 µM. The solubility in [4] is 38 mM. In data set [21], this molecule yielded a Cmax of 16.1 µM. Also, in the data set with HT-29 [7], the Activity came to 11.4 µM·h.
In turn, `CC(C)(C)c1ccc2c(c1)[n+]([O-])c(NCCN1CCCCC1)n[n+]2[O-]` gave a D with HT-29 [13] of 1.5e-06 cm²/s. Also, the entries for the “Ratio IC50” value with HT-29 [2] and in the data set with SiHa [8] were 31 and 121, respectively. The results for the half-maximal inhibitory concentration (IC50) in the data set on HT-29 [3] and in the data set with SiHa [9] were 4 µM and 0.6 µM, respectively. Also, the solubility in [4] came to 28 mM. Besides, the Activity in the data set on HT-29 [7] was 30.3 µM·h.
Take `Cc1ccc2c(c1)[n+]([O-])c(N)n[n+]2[O-]`: the values for the LCK in the data set on HT-29 [22] and in the data set on HT-29 [23] were 0.39 and 2.16, respectively. In the data set on Mus musculus, this molecule registered an MTD of 1000 µmol/kg. The same molecule registered a D in the data set with HT-29 [13] of 5.43e-07 cm²/s. Besides, the “Ratio IC50” value with HT-29 [2] is on record as 36. Further, the 50% inhibitory concentration (IC50) in the data set with HT-29 [3] came out at 12.9 µM. The solubility in data set [4] turned out to be 3 mM. The half-life in data set [24] is 34.1 min. The Cmax in data set [25] stood at 198 µM. Further, in the data set on HT-29 [7], the Activity came to 61.9 µM·h.
`CC(C)Oc1ccc2c(c1)[n+]([O-])c(NCCN(C)C)n[n+]2[O-]`: the figures for the LCK in the data set with HT-29 [22] and with HT-29 [23] were -0.17 and 0.53, respectively. In the data set with Mus musculus, this molecule returned an MTD of 1330 µmol/kg. Further, the Ratio IC50 with HT-29 [2] amounted to 162; with SiHa [8], 31. For the same molecule, the IC50 turned out to be 6.2 µM in the data set with HT-29 [3] and 3.2 µM in the data set with SiHa [9]. For the same molecule, the solubility in [4] is greater than 55 mM. In addition, the half-life in [24] was found to be 26.1 min. Besides, in data set [25], the peak level (Cmax) was 123 µM. Besides, the Activity with HT-29 [7] came to 22.3 µM·h. Also, the AUC in [26] turned out to be 102 µM·h.

What is called AUC is concentration integrated over time. Read a high AUC as high exposure. The term IC50 denotes the midpoint of a concentration-inhibition curve. Usually solubility stands for how much of the substance goes into solution per volume. As usually defined, the Cmax is the highest concentration seen after dosing. Usually half-life stands for how long it takes for the measured level to halve.
